Source: PubChem
TRPC6 activator: activators of mouse TRPC6 channel | Q61143 | HEK293-TRPC6 membrane potential dye fluorescence; active compounds read high | B-score at 10 µM | 0.13% of 310,000 active | AID 2550;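 active means B-score of the integrated fluorescence ratio above library mean plus 3 SD, and starting fluorescence ratio within library mean plus 5 SD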;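 further: higher score means more depolarization so channel activation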
Target sequence (Q61143 whole entry, looked up): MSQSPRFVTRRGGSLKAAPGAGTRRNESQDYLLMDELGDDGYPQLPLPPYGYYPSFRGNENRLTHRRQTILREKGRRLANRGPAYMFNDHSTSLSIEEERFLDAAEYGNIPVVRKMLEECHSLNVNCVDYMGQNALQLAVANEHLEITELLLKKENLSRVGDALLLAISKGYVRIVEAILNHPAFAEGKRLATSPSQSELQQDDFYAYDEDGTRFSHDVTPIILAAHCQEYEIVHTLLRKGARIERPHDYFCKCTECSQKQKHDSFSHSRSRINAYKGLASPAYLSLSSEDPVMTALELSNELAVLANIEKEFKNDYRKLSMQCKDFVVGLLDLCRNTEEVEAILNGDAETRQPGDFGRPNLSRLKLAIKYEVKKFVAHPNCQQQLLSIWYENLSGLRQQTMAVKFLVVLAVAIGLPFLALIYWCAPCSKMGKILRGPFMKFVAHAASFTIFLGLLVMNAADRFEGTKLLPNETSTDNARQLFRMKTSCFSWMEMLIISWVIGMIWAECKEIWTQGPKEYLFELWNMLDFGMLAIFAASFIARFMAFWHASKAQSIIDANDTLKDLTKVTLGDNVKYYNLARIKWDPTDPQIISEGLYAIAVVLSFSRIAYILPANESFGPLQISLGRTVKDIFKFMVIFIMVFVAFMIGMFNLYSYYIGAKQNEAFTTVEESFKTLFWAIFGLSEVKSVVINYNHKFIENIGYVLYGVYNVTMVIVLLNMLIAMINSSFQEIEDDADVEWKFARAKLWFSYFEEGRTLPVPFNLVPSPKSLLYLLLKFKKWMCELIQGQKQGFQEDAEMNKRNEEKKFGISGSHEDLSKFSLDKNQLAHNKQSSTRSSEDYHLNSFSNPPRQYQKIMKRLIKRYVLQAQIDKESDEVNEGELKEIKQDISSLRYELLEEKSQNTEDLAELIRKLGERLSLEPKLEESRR
TRPC4 block: blocks the mouse TRPC4 cation channel. Q9QUQ5. HEK293 TRPC4beta/mu-opioid, DAMGO-evoked Fluo4 calcium flux; active compounds read low. B-score at 10 µM. 0.39% of 300,000 active. AID 2247;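 active means B-score over 3 SD under the library average, no early fluorescence shift, positive overall ratio signal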
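material = TRPC4beta/mu-opioid receptor HEK293 cell line | probe or stimulus = sequential submaximal and maximal DAMGO stimulation | compound dosing = one concentration per compound | measured by = Fluo4 Ca2+ flux fluorescence | evaluation = integrated fluorescence ratio relative to baseline, converted to per-well B score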
TRPC4 agonist: opens the mouse TRPC4 cation channel | Q9QUQ5 | 0.49% of 310,000 active | AID 2237 | HEK293 TRPC4beta/mu-opioid, Fluo4 calcium fluorescence; active compounds read high | B-score at 10 µM;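 active means B-score above 5 SD of library B-scores, and initial fluorescence ratio not above library mean plus 5 SD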;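 further: positive B-score marks a calcium rise read as TRPC4 activation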
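Incubation: 45 min room-temperature Fluo4 loading, 110 s read / System: HEK293 cells stably co-expressing mouse TRPC4beta and mu-opioid receptor / Signal: Fluo4 fluorescence, kinetic / Control set: buffer (low) and maximal DAMGO (high) / Measure: integrated baseline-normalised fluorescence ratio, converted to per-well B score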
TRPC4 potent: allosteric potentiators of mouse TRPC4 channel; Q9QUQ5; HEK293 TRPC4beta/mu-opioid, DAMGO EC20, Fluo-4 Ca2+ flux; active compounds read high; B-score at 10 µM; 0.42% of 310,000 active; AID 2227;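 active means B-score of calcium response area above 5 SD of library B-scores, with initial fluorescence ratio within 5 SD of library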
TRPC6 inh: mouse TRPC6 channel inhibition | Q61143 | HEK293-TRPC6, membrane potential dye, ACh-evoked depolarization; active compounds read low | B-score at 10 µM | 1.1% of 310,000 active | AID 2553;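 active means B-score under library mean minus 3 SD, initial fluorescence not abnormally high, positive integrated signal ratio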;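 further: B-score derived from integrated fluorescence ratio over the kinetic read; more negative B-score means stronger inhibition of depolarization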
TRPC4 spec 2: mouse TRPC4 off-target activity of TRPC6 inhibitors, second screen | shares compounds with TRPC6 inh | HEK293 TRPC4/MOR, membrane potential dye fluorescence; channel activated by saturating DAMGO dose | inhibition, % at 10 µM | 42% of 920 active;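 active means compounds whose fluorescence signal differed from control wells by over 3 SD, either direction, in both duplicate plates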
TRPC4 spec: selectivity of TRPC6 inhibitors: effect on mouse TRPC4; shares compounds with TRPC6 inh; HEK293 TRPC4/mu-opioid, membrane potential fluorescence; activity change, negative = inhibition, % at 10 µM; 61% of 920 active; AID 2777;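 active means rise or fall in signal beyond 3 SD of buffer-only wells in both replicate plates, either sign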;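 further: integrated kinetic ratio of fluorescence range over baseline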
HEK293 MPD ctr 2-1: parental HEK293 nonspecific activity of TRPC6 inhibitors, second screen; shares compounds with TRPC6 inh; parental HEK293 membrane potential dye fluorescence; maximal acetylcholine challenge after compound addition; signal change vs control, % at 10 µM; 31% of 920 active; AID 2779;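 active means membrane potential signal moving either way by over 3 SD of the maximum-effect control, in both duplicate plates, meaning non-specific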
HEK293 MPD ctr-1: parental HEK293 nonspecific activity of TRPC6 inhibitors. 60% of 920 active. shares compounds with TRPC6 inh. AID 2780. parental HEK293 membrane potential dye fluorescence. membrane potential signal change, % at 10 µM;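 active means membrane potential signal shifting up or down by more than 3 SD of buffer-only wells, on both duplicate plates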
HEK293 MPD ctr-2: counter-screen for TRPC6 modulators: effect in parental HEK293 cells. shares compounds with TRPC6 inh. membrane potential dye fluorescence. membrane potential signal change, % at 10 µM. 51% of 2,400 active;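 active means membrane potential signal moves up or down beyond 5 SD from buffer-only wells, on both duplicate plates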
HEK293 MPD ctr 2-2: second check of TRPC6 modulator effects in parental HEK293 cells | 14% of 2,400 active | inhibition, % at 10 µM | shares compounds with TRPC6 inh | membrane potential dye fluorescence; after compound, maximal acetylcholine stimulation;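 active means membrane potential signal drops by more than 5 SD from the mean control signal, in both duplicate plates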
TRPC4 ctr mod: tests whether TRPC6 modulators also affect mouse TRPC4 | shares compounds with TRPC6 inh | HEK293 TRPC4/mu-opioid, membrane potential fluorescence | percent change from control (negative = decrease, positive = increase), % at 10 µM | 69% of 2,400 active | AID 488927;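 active means membrane potential signal moved up or down beyond 5 SD of buffer control wells, in both duplicate plates, actives on both sides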
TRPC4/MOR inh 2: mouse TRPC4 off-target activity of TRPC6 modulators, second screen. shares compounds with TRPC6 inh. HEK293 TRPC4/mu-opioid, membrane potential dye fluorescence; stimulated with maximal-effect DAMGO. inhibition, % at 10 µM. 55% of 2,400 active. AID 488928;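 active means drop in membrane potential signal beyond 5 SD of the control wells in both duplicate plates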;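 further: TRPC4 counter screen for TRPC6 hits run under conditions tuned for TRPC6 not TRPC4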
TRPC6 block conf: confirmation of mouse TRPC6 inhibitors; 43% of 3,300 active; HEK293-TRPC6, membrane potential dye, ACh-evoked depolarization; inhibition, % at 10 µM; shares compounds with TRPC6 inh;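 active means fluorescence ratio falls more than 5 SD below the full-stimulation control mean, in both duplicate runs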;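 further: integrated fluorescence ratio of peak minus minimum over baseline after agonist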
TRPC6 act confirm: mouse TRPC6 activator confirmation; shares compounds with TRPC6 inh; HEK293-TRPC6 membrane potential dye fluorescence, FDSS; activation, % at 10 µM; 11% of 2,800 active; AID 488961;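 active means ratio signal rise beyond 5 SD above unstimulated control wells' mean, seen in both duplicate runs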
Of the large screens only hits and unclear results are named; the others gave an inactive call (follow-up assays come after a bar, where shown). Hits are enriched below; roughly 2.3% of the tested compounds scored in any of these assays.

CC1CCCCC1NC(=O)c1ccc(S(=O)(=O)N2CCCC2)cc1 (stereo not drawn)	none
CC1CCc2sc(C(=O)N/N=C/c3ccc(O)cc3)cc2C1 (stereo not drawn)	none
COn1c(-c2ccc(C)cc2)nc2ncccc21	none
Cc1cc([N+](=O)[O-])cc(/C=N\NC(=O)C2COc3ccccc3O2)c1O (stereo not drawn)	none
CN(C)C(=O)c1c(NC(=O)c2ccccc2)sc2c1CCC2	none
CC(=O)/C(=N/Nc1ccccc1[N+](=O)[O-])N1CCCc2ccccc21	TRPC6 inh -6.6 | HEK293 MPD ctr-2 inactive | HEK293 MPD ctr 2-2 inactive | TRPC4 ctr mod inactive | TRPC4/MOR inh 2 49% | TRPC6 block conf inactive | TRPC6 act confirm inactive
NS(=O)(=O)c1ccc(CNC(=O)C(c2ccccc2)c2ccccc2)cc1	none
NC(=O)Cn1nnc(-c2ccccc2NC(=O)c2cnccn2)n1	none
O=C(c1cccn2c(=O)c3cc(Cl)ccc3nc12)N1CCN(Cc2ccc3c(c2)OCO3)CC1	TRPC6 inh -7.5 | TRPC4 spec 2 inactive | TRPC4 spec inactive | HEK293 MPD ctr 2-1 inactive | HEK293 MPD ctr-1 inactive | TRPC6 block conf inactive | TRPC6 act confirm inactive
Cc1cc(NC(=O)c2cncc(Br)c2)ccc1NC(=O)c1cc2ccccc2o1	none
CN1CCN(c2ccc(NC(=O)COc3ccccc3Cl)cc2)CC1	TRPC6 inh -9.25 | TRPC4 spec 2 58.5% | TRPC4 spec -10.6% | HEK293 MPD ctr 2-1 inactive | HEK293 MPD ctr-1 -186.0% | TRPC6 block conf inactive | TRPC6 act confirm inactive
O=C(NC(=S)Nc1ccccc1N1CCCC1)c1ccc([N+](=O)[O-])cc1	none
CCC(C(=O)OCC(=O)NC(=O)c1ccccc1OC)c1ccccc1 (stereo not drawn)	none
O=[N+]([O-])c1ccc(SCCO)nc1SCCO	none
CS/C(=C(/C#N)S(=O)(=O)c1ccc(Cl)cc1)N1CCOCC1	none
Cc1cc(-c2ccc(/C=N/n3cnnc3)o2)c(C)c([N+](=O)[O-])c1	TRPC6 inh -5.98 | HEK293 MPD ctr-2 -221.0% | HEK293 MPD ctr 2-2 71.0% | TRPC4 ctr mod -44.0% | TRPC4/MOR inh 2 57.5% | TRPC6 block conf 48.0% | TRPC6 act confirm inactive
O=C(c1ccco1)N1CCN(c2ccc([N+](=O)[O-])cc2Cl)CC1	none
COc1ccc(CNC2CCCc3ccccc32)c(OC)c1 (stereo not drawn)	TRPC6 inh -6 | HEK293 MPD ctr-2 218% | HEK293 MPD ctr 2-2 inactive | TRPC4 ctr mod 53% | TRPC4/MOR inh 2 63% | TRPC6 block conf 64%
CCC1CCCCN1C(=S)NC(=O)c1cccc([N+](=O)[O-])c1 (stereo not drawn)	none
O=C(Nc1ccc(F)cc1)c1ccccc1Oc1ccc(C(F)(F)F)cc1[N+](=O)[O-]	TRPC6 inh -5.3 | HEK293 MPD ctr-2 inactive | HEK293 MPD ctr 2-2 inactive | TRPC4 ctr mod inactive | TRPC4/MOR inh 2 35% | TRPC6 block conf inactive | TRPC6 act confirm inactive
Cc1cc(NC(=S)N(CCCN2CCN(C)CC2)Cc2ccco2)ccc1Cl	none
CCNC(=S)N1CCN(C(c2ccccc2)c2ccccc2)CC1	TRPC4 agonist 68, TRPC6 inh -5.2 | HEK293 MPD ctr-2 inactive | HEK293 MPD ctr 2-2 inactive | TRPC4 ctr mod 66% | TRPC4/MOR inh 2 74% | TRPC6 block conf inactive | TRPC6 act confirm inactive
Nc1cccc(-c2cnc3ccccc3n2)c1	none
CCN(CC)CCCNc1nc(-n2nc(C)cc2C)nc2sc3c(c12)CC(C)(C)OC3	TRPC6 inh -10 | TRPC4 spec 2 inactive | TRPC4 spec -11% | HEK293 MPD ctr 2-1 inactive | HEK293 MPD ctr-1 -204% | TRPC6 block conf 57% | TRPC6 act confirm inactive
COCCNC(=S)N(CCc1c(C)[nH]c2ccc(Cl)cc12)Cc1cccnc1	TRPC6 inh -7 | TRPC4 spec 2 inactive | TRPC4 spec inactive | HEK293 MPD ctr 2-1 inactive | HEK293 MPD ctr-1 inactive | TRPC6 block conf inactive | TRPC6 act confirm inactive
CCN(CC)CCCOC(=O)C1(c2ccccc2)CCCC1	TRPC6 inh -9.1 | TRPC4 spec 2 inactive | TRPC4 spec 12% | HEK293 MPD ctr 2-1 12% | HEK293 MPD ctr-1 12% | TRPC6 block conf 60%
Cc1cc(C)nc(/N=C(\N)Nc2ccc(SC(F)F)cc2)n1	TRPC4 agonist 43, TRPC6 inh -6.4 | HEK293 MPD ctr-2 -132% | HEK293 MPD ctr 2-2 inactive | TRPC4 ctr mod -23% | TRPC4/MOR inh 2 48% | TRPC6 block conf inactive | TRPC6 act confirm inactive
COc1ccc(CCNC(=O)c2cc3c(=O)n4ccccc4nc3n(CC3CCCO3)c2=N)cc1OC (stereo not drawn)	TRPC6 inh -5 | HEK293 MPD ctr-2 106% | HEK293 MPD ctr 2-2 inactive | TRPC4 ctr mod 12% | TRPC4/MOR inh 2 inactive | TRPC6 block conf 46%
Cc1cccn2c(=O)c3cc(C#N)c(=N)n(Cc4ccncc4)c3nc12	TRPC6 inh -5.7 | HEK293 MPD ctr-2 -168% | HEK293 MPD ctr 2-2 inactive | TRPC4 ctr mod -30% | TRPC4/MOR inh 2 inactive | TRPC6 block conf inactive | TRPC6 act confirm inactive
CNC(=S)N/N=C/c1cn(Cc2c(F)cccc2Cl)c2ccccc12	TRPC6 inh -5.3 | HEK293 MPD ctr-2 inactive | HEK293 MPD ctr 2-2 inactive | TRPC4 ctr mod inactive | TRPC4/MOR inh 2 inactive | TRPC6 block conf inactive
